Compound activity from PubChem BioAssay.
Pf Dd2 growth: inhibitors of Plasmodium falciparum Dd2 growth; P. falciparum Dd2 growth, SYBR Green, 72 h; stronger effect = lower value; activity change, % at 10 µM; 94,000 compounds, 2.3% hits; in the data active means activity change below about -80%; inconclusive means no clear call, values can overlap the other calls
GASC1 inh: inhibitors of human demethylase GASC-1 KDM4C. GST-KDM4C 2-372, H3K9me3 peptide, LANCE TR-FRET. 96,000 compounds, 0.15% hits. Q9H3R0. inhibition, % at 12.5 µM;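 active means mean replicate inhibition above about 25%, with at least 55% of replicates also reaching it, limit read from the data, passing the limit was not always enough; inconclusive means only one of those two conditions met; inactive means neither condition met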
Target sequence (Q9H3R0 2-372 limits assumed): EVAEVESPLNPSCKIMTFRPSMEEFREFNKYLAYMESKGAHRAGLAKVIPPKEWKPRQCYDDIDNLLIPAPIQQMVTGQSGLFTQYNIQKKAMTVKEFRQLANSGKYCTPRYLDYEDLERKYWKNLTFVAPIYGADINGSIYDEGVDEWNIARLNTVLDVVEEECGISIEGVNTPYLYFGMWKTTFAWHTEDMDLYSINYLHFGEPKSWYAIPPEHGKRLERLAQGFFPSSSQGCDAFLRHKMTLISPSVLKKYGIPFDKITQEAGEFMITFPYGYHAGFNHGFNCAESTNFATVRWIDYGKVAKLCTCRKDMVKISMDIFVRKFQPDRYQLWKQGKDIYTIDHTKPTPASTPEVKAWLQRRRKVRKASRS
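Compound: one test concentration per compound; Material: GST-GASC-1 enzyme fragment 2-372; Amount: GASC-1 enzyme at 10 nM final in reaction; Also added: H3K9me3 peptide substrate, Fe(II), 2-oxoglutarate; Technique: LANCE TR-FRET; Times: 30 min demethylation and 1 h detection at room temperature.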
IDH1 R132H inh: inhibitors of human IDH1 R132H; O75874; 70,000 compounds, 0.18% hits; IDH1 R132H reductase, diaphorase/resazurin fluorescence, 60 min; inhibition, % at 10 µM; in the data active means inhibition above about 34%; inconclusive means no clear call, values can overlap the other calls; inactive means below about 11%
Target sequence (O75874 whole entry R132H): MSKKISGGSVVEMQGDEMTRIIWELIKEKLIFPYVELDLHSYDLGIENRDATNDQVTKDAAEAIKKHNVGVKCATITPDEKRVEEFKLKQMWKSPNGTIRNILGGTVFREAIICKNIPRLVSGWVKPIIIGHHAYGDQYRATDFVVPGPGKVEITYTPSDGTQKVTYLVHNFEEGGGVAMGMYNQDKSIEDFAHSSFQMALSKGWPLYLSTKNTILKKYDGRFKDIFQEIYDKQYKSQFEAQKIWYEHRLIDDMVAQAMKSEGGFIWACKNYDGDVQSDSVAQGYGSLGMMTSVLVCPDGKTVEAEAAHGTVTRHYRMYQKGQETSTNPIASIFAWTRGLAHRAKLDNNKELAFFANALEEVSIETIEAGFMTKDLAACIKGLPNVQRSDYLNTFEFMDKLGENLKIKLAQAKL
T cruzi growth-1: blocks T. cruzi growth in NIH3T3 culture. 77,000 compounds, 5.9% hits. inhibition, % at 8.34 µM. AID 624255. T. cruzi beta-gal in NIH3T3, GalScreen luminescence, 90 h;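 active means mean inhibition above about 93%, with at least 55% of replicates each passing it, limit read from the data, passing the limit was not always enough; inconclusive means only one of those two conditions holds; inactive means neither condition holds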
T cruzi growth-2: blocks T. cruzi growth in NIH3T3 host cells; shares compounds with T cruzi growth-1; T. cruzi beta-gal in NIH3T3, GalScreen luminescence, 90 h; inhibition, % at 8.35 µM; 5,600 compounds, 72% hits;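 active means mean replicate inhibition above about 95% and at least 55% of replicates individually reaching it, limit read from the data; inconclusive means only one of the two criteria is met; inactive means neither criterion is met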
T cruzi growth-3: inhibitors of T. cruzi proliferation; shares compounds with T cruzi growth-1; T. cruzi beta-gal in NIH3T3, GalScreen luminescence, 90 h; inhibition, % at 2.09 µM; 5,600 compounds, 21% hits; AID 651740;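 active means mean inhibition above about 95%, with at least 55% of replicates also reaching it, limit read from the data; inconclusive means meets just one of the two conditions; inactive means meets neither condition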
NIH3T3 tox: kills mouse NIH/3T3 fibroblasts | NIH/3T3 viability, CellTiter-Glo ATP luminescence, 90 h | AID 651742 | 5,600 compounds, 14% hits | shares compounds with T cruzi growth-1 | cytotoxicity (signal decrease), % at 8.35 µM;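 active means mean signal decrease across replicates above about 35% based on untreated-well scatter, with enough replicates individually passing, limit read from the data; inconclusive means no rule stated though some were filed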
3T3 cytotox 2: cytotoxicity in mouse NIH/3T3 fibroblasts. inhibition, % at 24.9 µM. 5,600 compounds, 56% hits. NIH/3T3 viability, CellTiter-Glo ATP luminescence, 90 h. shares compounds with T cruzi growth-1. AID 651744;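 active means mean loss of cell viability signal at or above a set limit, and enough replicates individually reaching it; inconclusive means meets only the mean limit or only the replicate share; inactive means meets neither condition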
Each line names hits and unclear results; the compound was inactive in the other large screens (follow-up assays come after a bar, where shown). Most compounds without a hit are left out; they make up all but 5.8% or so of the library.

COc1cccc(-c2ccc3c(c2)O[C@@H](CN(C)C(=O)C2CCCCC2)[C@@H](C)CN([C@H](C)CO)S3(=O)=O)c1	T cruzi growth-1 92 (no result: IDH1 R132H inh) | T cruzi growth-2 98 | T cruzi growth-3 inactive | NIH3T3 tox inactive | 3T3 cytotox 2 90
N#Cc1ccc(-c2ccc(C3[C@@H]4CN(C(=O)Nc5ccc(C(F)(F)F)cc5)C[C@H]3N4)cc2)cc1 (some centres not stated)	Pf Dd2 growth inconclusive (no result: IDH1 R132H inh, T cruzi growth-1)
CCC(=O)O[C@@H]1CC(=O)O[C@H](C)C/C=C\C=C\[C@@H](O)[C@H](C)C[C@H](CC=O)[C@H](OC2O[C@H](C)[C@@H](O[C@H]3C[C@@](C)(O)[C@@H](OC(=O)CC)[C@H](C)O3)[C@H](N(C)C)[C@H]2O)[C@H]1OC (some centres not stated)	none (no result: Pf Dd2 growth, GASC1 inh, T cruzi growth-1)
O=C(C[C@H]1CC[C@H]2[C@@H](COC[C@H](O)CN2C(=O)Nc2ccc(Cl)c(Cl)c2)O1)NCc1ccc(Cl)cc1	T cruzi growth-1 inconclusive (no result: IDH1 R132H inh) | T cruzi growth-2 inactive | T cruzi growth-3 inactive | NIH3T3 tox inactive | 3T3 cytotox 2 102.3
COc1ccccc1OCC(=O)Nc1ccc(C)cc1[N+](=O)[O-]	none (no result: Pf Dd2 growth, GASC1 inh, T cruzi growth-1)
C[C@H](CO)N1C[C@H](C)[C@@H](CN(C)C(=O)Cc2ccccc2)Oc2cc(C#Cc3ccccc3F)ccc2S1(=O)=O	Pf Dd2 growth inconclusive, T cruzi growth-1 123.5 | T cruzi growth-2 inactive | T cruzi growth-3 inactive | NIH3T3 tox inactive | 3T3 cytotox 2 inactive
COc1ccccc1NC(=O)N[C@@H]1CC[C@H](CCn2cc(C3(O)CCCC3)nn2)O[C@@H]1CO	T cruzi growth-1 109.5 | T cruzi growth-2 inactive | T cruzi growth-3 inactive | NIH3T3 tox inactive | 3T3 cytotox 2 inactive
C[C@H]1CCCCO[C@H](CN(C)C(=O)c2ccncc2)[C@@H](C)CN([C@@H](C)CO)C(=O)c2cc(NC(=O)c3ccncc3)ccc2O1	none (no result: IDH1 R132H inh)
COc1cccc(-c2ccc3c(c2)O[C@@H](CN(C)C(=O)C2CCC2)[C@@H](C)CN([C@H](C)CO)S3(=O)=O)c1	none
O=C(NCCO)C(=O)NCc1ccco1	none (no result: Pf Dd2 growth, GASC1 inh, T cruzi growth-1)
C[C@H](CO)N1C[C@H](C)[C@H](CN(C)C(=O)Nc2ccc(C(F)(F)F)cc2)Oc2ccc(NC(=O)C3CCCCC3)cc2C1=O	T cruzi growth-1 inconclusive | T cruzi growth-2 100.4 | T cruzi growth-3 inactive | NIH3T3 tox 43.8 | 3T3 cytotox 2 51.5
COCC(=O)Nc1ccc2c(c1)[C@@H]1C[C@@H](CC(=O)NCc3ccc(-c4ccccc4)cc3)O[C@@H](CO)[C@@H]1O2	T cruzi growth-1 inconclusive | T cruzi growth-2 inactive | T cruzi growth-3 inactive | NIH3T3 tox 37 | 3T3 cytotox 2 inactive
Cc1ccc(S(=O)(=O)N2C[C@H](O)COC[C@H]3O[C@@H](CC(=O)N[C@@H]4CCN(Cc5ccccc5)C4)CC[C@@H]32)cc1	T cruzi growth-1 98 (no result: IDH1 R132H inh) | T cruzi growth-2 inactive | T cruzi growth-3 inactive | NIH3T3 tox inactive | 3T3 cytotox 2 inactive
O=C(c1ccccc1)N1CC[C@H]2[C@H](CO)Nc3ccc(-c4ccccc4F)cc3[C@H]21	T cruzi growth-1 108 (no result: IDH1 R132H inh) | T cruzi growth-2 98 | T cruzi growth-3 inactive | NIH3T3 tox inactive | 3T3 cytotox 2 inactive
C[C@@H]1CCCCO[C@H](CN(C)C(=O)Nc2cccc3ccccc23)[C@H](C)CN([C@@H](C)CO)C(=O)c2cc(NC(=O)C3CCCCC3)ccc2O1	none (no result: IDH1 R132H inh)
C[C@@H]1CN([C@H](C)CO)S(=O)(=O)c2ccc(/C=C/c3ccccc3)cc2O[C@H]1CN(C)C(=O)c1ccccc1	T cruzi growth-1 128 (no result: GASC1 inh) | T cruzi growth-2 111 | T cruzi growth-3 inactive | NIH3T3 tox inactive | 3T3 cytotox 2 100
COC(=O)c1cc(OC)c(OC)cc1NC(=O)COc1ccccc1F	none (no result: Pf Dd2 growth, GASC1 inh, T cruzi growth-1)
COc1ccccc1C#Cc1ccc([C@@H]2[C@@H](CO)N3CCCCN(C(=O)C4CCCC4)C[C@H]23)cc1	T cruzi growth-1 111.9 (no result: GASC1 inh, IDH1 R132H inh) | T cruzi growth-2 103.3 | T cruzi growth-3 inactive | NIH3T3 tox inactive | 3T3 cytotox 2 106.0
O=C(COc1ccccc1Cl)Nc1ccccc1NC(=O)c1ccco1	none (no result: Pf Dd2 growth, GASC1 inh, T cruzi growth-1)
Cc1ccc(S(=O)(=O)Nc2ccc3c(c2)C(=O)N([C@@H](C)CO)C[C@@H](C)[C@@H](CN(C)S(=O)(=O)c2ccc(C)cc2)OCCCC[C@H](C)O3)cc1	Pf Dd2 growth -86, T cruzi growth-1 99 (no result: IDH1 R132H inh) | T cruzi growth-2 110 | T cruzi growth-3 inactive | NIH3T3 tox inactive | 3T3 cytotox 2 27
CCOc1cc(S(=O)(=O)NCc2ccco2)ccc1Cl	none (no result: Pf Dd2 growth, GASC1 inh, T cruzi growth-1)
CNC[C@H]1[C@@H](c2ccccc2)[C@@H](CO)N1C(=O)Nc1cccc(OC)c1	none (no result: IDH1 R132H inh)
C[C@@H]1CN([C@@H](C)CO)C(=O)c2cc(NC(=O)C3CCCCC3)ccc2O[C@@H]1CN(C)Cc1ccc(C(F)(F)F)cc1	T cruzi growth-1 72.2 | T cruzi growth-2 inactive | T cruzi growth-3 inactive | NIH3T3 tox inactive | 3T3 cytotox 2 31.4
Cn1c2ccccc2c2nnc(SCC(=O)c3ccc(Cl)cc3)nc21	none (no result: Pf Dd2 growth, GASC1 inh, T cruzi growth-1)
COc1ccccc1S(=O)(=O)N(C)C[C@@H]1Oc2cc(C#CCC3CCCC3)ccc2S(=O)(=O)N([C@H](C)CO)C[C@@H]1C	none (no result: T cruzi growth-1)
NC(=O)CSCC(=O)Nc1ccc(Br)cc1	none (no result: Pf Dd2 growth, GASC1 inh, T cruzi growth-1)
CCCN(C)C[C@@H]1Oc2cc(C#CC3CCCC3)ccc2S(=O)(=O)N([C@@H](C)CO)C[C@H]1C	T cruzi growth-1 103 | T cruzi growth-2 108 | T cruzi growth-3 inactive | NIH3T3 tox 39 | 3T3 cytotox 2 104
C[C@H](CO)N1C[C@H](C)[C@H](CN(C)S(=O)(=O)c2cccc(C#N)c2)OCc2ccccc2-c2c(n(C)c3ccccc23)C1=O	Pf Dd2 growth -83, T cruzi growth-1 101 | T cruzi growth-2 105 | T cruzi growth-3 inactive | NIH3T3 tox inactive | 3T3 cytotox 2 inactive
CC(Oc1ccc(Br)cc1)C(=O)NCc1ccco1 (configuration not stated)	none (no result: Pf Dd2 growth, GASC1 inh, T cruzi growth-1)
CC(=O)N(C)C[C@@H]1Oc2cc(C#Cc3ccccc3F)ccc2S(=O)(=O)N([C@H](C)CO)C[C@H]1C	none
CS(=O)(=O)N(CC(=O)NC1CCCC1)c1ccc(Cl)cc1	none (no result: Pf Dd2 growth, GASC1 inh, T cruzi growth-1)
COc1cccc(S(=O)(=O)N2CCCCN3[C@H](CO)[C@@H](c4ccc(C#CC5CC5)cc4)[C@@H]3C2)c1	T cruzi growth-1 inconclusive (no result: IDH1 R132H inh) | T cruzi growth-2 107.3 | T cruzi growth-3 100.4 | NIH3T3 tox inactive | 3T3 cytotox 2 inactive
